Active and inactive are the calls of the source. No cut-off for these calls is given here.
What was measured:
Integrin alpha-V/beta-3 [1] = molecular target: T1, Integrin alpha-V/beta-3 (Homo sapiens, UniProt P05106+P06756); assay: Agonist activity at alphaVbeta3 integrin receptor in human SK-MEL-24 cells assessed as increase in fibronectin-induced cell adhesion pre-incubated for 30 mins; format: cell-based
Summary of the method: (§1)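 Integrin-mediated adhesion. αvβ3: SK-MEL-24 cells adhering to FN. α5β1: K562 cells adhering to FN. α4β1: Jurkat E6.1 cells adhering to VCAM-1. Values are mean ± SD, n=3.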

Integrin alpha-4/beta-1 [2] = molecular target: T2, Integrin alpha-4/beta-1 (Homo sapiens, UniProt P05556+P13612); assay: Binding affinity to alpha4beta1 integrin receptor (unknown origin) incubated for 1 hr by scintillation proximity binding assay; format: protein-complex assay
Summary of the method: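 Scintillation proximity binding assay for α4β1, giving IC50. Mean ± SEM, n=3.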

Integrin alpha-V/beta-3 [3] = molecular target: T1, Integrin alpha-V/beta-3; assay: Agonist activity at alphaVbeta3 integrin receptor in human Saos-2 cells assessed as increase in cell adhesion to wells coated with compound by passive absorption in absence of fibronectin; format: cell-based
Summary of the method: (§2)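 Compounds were coated onto wells by passive absorption, with no FN present. Adhesion of SK-MEL-24 or Saos-2 cells was compared with BSA-coated wells. Mean ± SEM from three independent experiments run in quadruplicate; Newman-Keuls test after ANOVA.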

Integrin alpha-V/beta-3 [4] = molecular target: T1, Integrin alpha-V/beta-3; assay: Agonist activity at alphaVbeta3 integrin receptor (unknown origin) expressed in HEK293 cells assessed as induction of ERK1/2 phosphorylation at 1 nM to 100 nM incubated for 1 hr by Western blot analysis; format: cell-based
Summary of the method: (§3)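 HEK293 cells were transfected with plasmids coding αv and β3 subunits; untransfected HEK293 served as negative control and FN as positive control. ERK1/2 phosphorylation was quantified by band densitometry against vehicle. Mean ± SEM, n=5; Newman-Keuls test after ANOVA.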

Integrin alpha-V/beta-3 [5] = molecular target: T1, Integrin alpha-V/beta-3; assay: Agonist activity at alphaVbeta3 integrin receptor in human SK-MEL-24 cells assessed as increase in cell adhesion to wells coated with compound by passive absorption in absence of fibronectin; format: cell-based; summary of the method: as §2
Integrin alpha-5/beta-1 [6] = molecular target: T3, Integrin alpha-5/beta-1 (Homo sapiens, UniProt P05556+P08648); assay: Binding affinity to alpha5beta1 integrin receptor (unknown origin) incubated fro 30 mins by competitive solid-phase binding assay; format: protein-complex assay
Summary of the method: (§4)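 Competitive solid-phase binding assay using FN for αvβ3 and α5β1, giving IC50. Mean ± SEM, n=3.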

Integrin alpha-V/beta-3 [7] = molecular target: T1, Integrin alpha-V/beta-3; assay: Agonist activity at alphaVbeta3 integrin receptor in human Saos-2 cells assessed as increase in fibronectin-induced cell adhesion pre-incubated for 30 mins; format: cell-based
Integrin alpha-V/beta-3 [8] = molecular target: T1, Integrin alpha-V/beta-3; assay: Agonist activity at alphaVbeta3 integrin receptor in human SK-MEL-24 cells assessed as increase in fibronectin-induced cell adhesion at 10 ug/ml added 10 mins after pre-incubation with neutralizing antibody to integrin alphaV-subunit; format: cell-based
Summary of the method: (§5)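 Neutralizing antibody against the αv subunit was added to SK-MEL-24 or Saos-2 cells 10 min before the compounds (10 μg/mL). Adhesion was then measured.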

Integrin alpha-4/beta-1 [9] = molecular target: T2, Integrin alpha-4/beta-1; assay: Activity at alpha4beta1 integrin receptor in human Jurkat E6.1 cells assessed as effect on VCAM1-induced cell adhesion pre-incubated for 30 mins; format: cell-based; summary of the method: as §1
Integrin alpha-V/beta-3 [10] = molecular target: T1, Integrin alpha-V/beta-3; assay: Agonist activity at alphaVbeta3 integrin receptor in human Saos-2 cells assessed as increase in fibronectin-induced cell adhesion at 10 ug/ml added 10 mins after pre-incubation with neutralizing antibody to integrin alphaV-subunit; format: cell-based; summary of the method: as §5
Integrin alpha-5/beta-1 [11] = molecular target: T3, Integrin alpha-5/beta-1; assay: Antagonist activity at alpha5beta1 integrin receptor in human K562 cells assessed as reduction in fibronectin-induced cell adhesion pre-incubated for 30 mins; format: cell-based; summary of the method: as §1
Integrin alpha-V/beta-3 [12] = molecular target: T1, Integrin alpha-V/beta-3; assay: Binding affinity to alphaVbeta3 integrin receptor (unknown origin) incubated fro 30 mins by competitive solid-phase binding assay; format: protein-complex assay; summary of the method: as §4
[13] = molecular target: Mitogen-activated protein kinase; ERK1/ERK2 (Homo sapiens) (UniProt P27361+P28482); assay: Activation of ERK1/2 phosphorylation in HEK293 cells at 1 nM to 100 nM incubated for 1 hr by Western blot analysis; format: cell-based; summary of the method: as §3
Integrin alpha-5/beta-1 [14] = molecular target: T3, Integrin alpha-5/beta-1; assay: Activity at alpha5beta1 integrin receptor in human K562 cells assessed as effect on fibronectin-induced cell adhesion pre-incubated for 30 mins; format: cell-based; summary of the method: as §1
Integrin alpha-4/beta-1 [15] = molecular target: T2, Integrin alpha-4/beta-1; assay: Agonist activity at alpha4beta1 integrin receptor in human Jurkat E6.1 cells assessed as increase in VCAM1-induced cell adhesion pre-incubated for 30 mins; format: cell-based; summary of the method: as §1
Integrin alpha-V/beta-3 [16] = molecular target: T1, Integrin alpha-V/beta-3; assay: Activity at alphaVbeta3 integrin receptor in human SK-MEL-24 cells assessed as effect on fibronectin-induced cell adhesion pre-incubated for 30 mins; format: cell-based; summary of the method: as §1
Integrin alpha-4/beta-1 [17] = molecular target: T2, Integrin alpha-4/beta-1; assay: Agonist activity at alpha4beta1 integrin receptor in human Jurkat E6.1 cells assessed as increase in VCAM1-induced cell adhesion at 10 ug/ml pre-incubated for 30 mins in presence of 10 ug/ml neutralizing antibody to alpha4 integrin subunit; format: cell-based
Integrin alpha-5/beta-1 [18] = molecular target: T3, Integrin alpha-5/beta-1; assay: Agonist activity at alpha5beta1 integrin receptor in human K562 cells assessed as increase in fibronectin-induced cell adhesion pre-incubated for 30 mins; format: cell-based; summary of the method: as §1
Integrin alpha-4/beta-1 [19] = molecular target: T2, Integrin alpha-4/beta-1; assay: Agonist activity at alpha4beta1 integrin receptor in human Jurkat E6.1 cells assessed as induction of ERK1/2 phosphorylation incubated for 1 hr by Western blot analysis; format: cell-based
Summary of the method: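 Jurkat cells (α4β1) were treated across a concentration range with VCAM-1 as positive control. ERK1/2 phosphorylation was quantified by band densitometry against vehicle. Mean ± SEM, n=5; Newman-Keuls test after ANOVA.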

Integrin alpha-5/beta-1 [20] = molecular target: T3, Integrin alpha-5/beta-1; assay: Antagonist activity at alpha5beta1 integrin receptor in human K562 cells assessed as reduction in fibronection-induced ERK1/2 phosphorylation at 1 nM to 100 nM pre-incubated for 1 hr before fibronectin stimulation for 1 hr by Western blot analysis; format: cell-based
Summary of the method: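 K562 cells (α5β1) were treated with compound and stimulated with FN. FN-induced ERK1/2 phosphorylation was quantified by band densitometry against vehicle and FN. Mean ± SEM, n=5; Newman-Keuls test after ANOVA.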

| IC50 (Integrin alpha-4/beta-1 [2]) [nM] | IC50 (Integrin alpha-5/beta-1 [6]) [nM] | Activity (Integrin alpha-4/beta-1 [9]) [µM] | IC50 (Integrin alpha-5/beta-1 [11]) [nM] | IC50 (Integrin alpha-V/beta-3 [12]) [nM] | Activity (Integrin alpha-5/beta-1 [14]) [µM] | Activity (Integrin alpha-V/beta-3 [16]) [µM] | Structure (SMILES) | also measured |
| --- | --- | --- | --- | --- | --- | --- | --- | --- |
| > 1000 | > 1000 | > 5 | 3510 | 3.4 |  |  | Cc1ccccc1NC(=O)NCC(=O)O | EC50 (Integrin alpha-V/beta-3 [1]): 84.8 nM; Activity (Integrin alpha-V/beta-3 [3]): Active; Activity (Integrin alpha-V/beta-3 [4]): Active; Activity (Integrin alpha-V/beta-3 [5]): Active; EC50 (Integrin alpha-V/beta-3 [7]): 299 nM; Activity (Integrin alpha-V/beta-3 [8]): inactive; Activity (Integrin alpha-V/beta-3 [10]): inactive; Activity [13]: inactive |
| 294 | > 1000 |  |  | 29 | > 5 |  | O=C(O)/C=C1/CC(=O)N1 | EC50 (Integrin alpha-V/beta-3 [1]): 75.6 nM; Activity (Integrin alpha-V/beta-3 [3]): Active; Activity (Integrin alpha-V/beta-3 [4]): Active; Activity (Integrin alpha-V/beta-3 [5]): Active; EC50 (Integrin alpha-V/beta-3 [7]): 154 nM; Activity (Integrin alpha-V/beta-3 [8]): inactive; Activity (Integrin alpha-V/beta-3 [10]): inactive; Activity [13]: inactive; EC50 (Integrin alpha-4/beta-1 [15]): 255 nM |
|  |  |  |  |  | > 5 | > 5 | Cc1ccccc1NC(=O)N1CCC1=O | EC50 (Integrin alpha-4/beta-1 [15]): 976 nM |
|  |  | > 5 | 1110 |  |  | > 5 | O=C(O)CNC(=O)CC1CC(=O)N1 (stereo not given) |  |
|  |  | > 5 |  |  | > 5 | > 5 | Cc1ccccc1NC(=O)N1C(=O)C[C@@H]1C(=O)O |  |
| 18.9 | 136 |  |  | > 1000 |  |  | Cc1ccccc1NC(=O)N1CCC[C@H]1C(=O)O | EC50 (Integrin alpha-V/beta-3 [1]): 2880 nM; Activity (Integrin alpha-4/beta-1 [17]): inactive; EC50 (Integrin alpha-5/beta-1 [18]): 140 nM; Activity (Integrin alpha-4/beta-1 [19]): Dose-dependent effect; EC50 (Integrin alpha-4/beta-1 [15]): 10 nM |
| > 1000 | > 1000 | > 5 |  | 9.5 | > 5 |  | Cc1ccccc1NC(=O)NCCC(=O)O | EC50 (Integrin alpha-V/beta-3 [1]): 29.9 nM; Activity (Integrin alpha-V/beta-3 [3]): Active; Activity (Integrin alpha-V/beta-3 [4]): Active; Activity (Integrin alpha-V/beta-3 [5]): Active; EC50 (Integrin alpha-V/beta-3 [7]): 984 nM; Activity (Integrin alpha-V/beta-3 [8]): inactive; Activity (Integrin alpha-V/beta-3 [10]): inactive; Activity [13]: inactive |
|  |  | > 5 |  |  | > 5 | > 5 | NCc1ccc(NC(=O)N2C(=O)C[C@@H]2C(=O)O)cc1 |  |
|  |  | > 5 |  |  |  | > 5 | Cc1ccccc1NC(=O)N1C(=O)CC1CC(=O)NCC(=O)O (stereo not given) |  |
|  |  | > 5 |  |  |  | > 5 | NCc1ccc(NC(=O)N2C(=O)C[C@H]2C(=O)O)cc1 |  |
| > 1000 | 11.9 | > 5 | 96.9 | > 1000 |  | > 5 | Cc1ccccc1NC(=O)N1C(=O)C[C@@H]1C(=O)NCCC(=O)O |  |
| > 1000 | 409 | > 5 | 419 | > 1000 |  | > 5 | Cc1ccccc1C(=O)N1C(=O)CC1CC(=O)O (stereo not given) |  |
| > 1000 | 59.3 | > 5 | 41.5 | > 1000 |  | > 5 | Cc1ccccc1C(=O)N1C(=O)C[C@H]1C(=O)O | inhibition (Integrin alpha-5/beta-1 [20]): Active |
|  |  |  |  |  | > 5 | > 5 | Cc1ccccc1NC(=O)N1C(=O)CC1CC(=O)O (stereo not given) |  |
|  |  | > 5 |  |  |  |  | O=C(O)CC1CC(=O)N1 (stereo not given) |  |

— ChEMBL document CHEMBL4321835, “Could Dissecting the Molecular Framework of β-Lactam Integrin Ligands Enhance Selectivity?” (J Med Chem, 2019)
